PubChem BioAssay AID623885 (Vanderbilt Specialized Chemistry Center, 2012)
Several values for one entry are separate records, joined by “and”; a condition that tells them apart may be missing. Equal entries are not always repeated. Activity calls are given as the source filed them.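 How the source made its calls: active means mean half-maximal effective concentration under 30 µM; inactive means the rest.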

The compounds below were run against Metabotropic glutamate receptor 3 (Rattus norvegicus) (UniProt P31422) (assay: rat mGlu3 negative modulators or antagonists, dose response, thallium flux, HEK/GIRK cells (AID 623885)). Conditions: HEK293 GIRK rat mGlu3, thallium flux fluorescence.
Chain of Metabotropic glutamate receptor 3 (Rattus norvegicus) (P31422 whole entry, looked up): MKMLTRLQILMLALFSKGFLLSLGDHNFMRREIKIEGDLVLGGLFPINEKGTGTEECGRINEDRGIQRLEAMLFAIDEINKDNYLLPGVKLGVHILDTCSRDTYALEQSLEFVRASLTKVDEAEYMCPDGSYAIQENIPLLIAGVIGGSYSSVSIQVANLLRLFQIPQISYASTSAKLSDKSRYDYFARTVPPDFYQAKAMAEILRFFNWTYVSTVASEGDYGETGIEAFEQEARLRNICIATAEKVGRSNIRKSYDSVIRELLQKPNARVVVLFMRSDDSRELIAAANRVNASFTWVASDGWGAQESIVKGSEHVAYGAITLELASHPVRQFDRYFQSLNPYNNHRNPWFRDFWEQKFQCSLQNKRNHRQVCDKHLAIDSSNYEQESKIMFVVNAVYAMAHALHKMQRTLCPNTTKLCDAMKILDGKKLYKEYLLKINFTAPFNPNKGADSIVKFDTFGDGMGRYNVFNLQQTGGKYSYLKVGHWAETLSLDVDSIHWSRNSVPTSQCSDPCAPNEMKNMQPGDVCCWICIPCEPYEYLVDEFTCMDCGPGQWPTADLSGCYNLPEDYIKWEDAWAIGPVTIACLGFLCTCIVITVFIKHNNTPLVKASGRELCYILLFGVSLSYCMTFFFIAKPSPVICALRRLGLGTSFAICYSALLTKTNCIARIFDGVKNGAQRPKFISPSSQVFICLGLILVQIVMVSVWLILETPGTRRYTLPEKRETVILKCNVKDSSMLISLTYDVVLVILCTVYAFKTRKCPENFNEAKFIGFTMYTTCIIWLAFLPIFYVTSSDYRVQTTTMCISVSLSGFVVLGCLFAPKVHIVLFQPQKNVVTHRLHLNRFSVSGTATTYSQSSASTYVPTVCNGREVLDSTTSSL
Summary of the method: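 Material: HEK cells stably co-expressing GIRK channels, M4 muscarinic receptor, rat mGlu3. Probe or stimulus: thallium-containing buffer with or without agonist. Timing: dye loading 1 h room temperature, compounds ~2.5 min. Signal: thallium influx through GIRK, FluoZin-2 AM fluorescence. Read-out: baseline-normalized fluorescence slope 5–15 s post thallium/agonist, four-parameter logistic fit.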
Compound `COc1ccc(C#Cc2ccc(C(=O)N3CCCC(CO)C3)cc2)cc1` (configuration not stated) has an IC50 of 2460 nM.
`COc1ccc(C#Cc2ccc(C(=O)N3CCC[C@H](CO)C3)cc2)cc1` showed an IC50 of 3460 nM.

Same assay, conditions: HEK293 GIRK rat mGlu3, thallium flux fluorescence; at 30 µM (top of the series)
For `CC(C)(C)C#Cc1ccc(C(=O)N2CCC(O)CC2)cc1`, the “percent of glutamate max response” value was “inactive”.
In the case of `O=C(c1ccc(C#CCCCN2C(=O)c3ccccc3C2=O)cc1)N1CCC(O)CC1`, the “percent of glutamate max response” value is reported as “inactive”.
Work on `O=Cc1ccc(C#Cc2ccc(C(=O)N3CCC(O)CC3)cc2)cc1` yielded a percent of glutamate max response of 21.8.
With `CC(C)(O)C#Cc1ccc(C(=O)N2CCC(O)CC2)cc1` the “percent of glutamate max response” value was “inactive”.
With `COc1ccc(C#Cc2ccc(C(=O)NCCC(C)(C)C)cc2)cc1` the “percent of glutamate max response” value was “inactive”.
With `CN(C)c1ccc(C#Cc2ccc(C(=O)N3CCC(O)CC3)cc2)cc1` the “percent of glutamate max response” value was “inactive”.
Work on `COc1ccc(C#Cc2ccc(C(=O)N3CC(O)C3)cc2)cc1` yielded a percent of glutamate max response of 76.2.
For `COc1ccc(C#Cc2ccc(C(=O)N3CCOCC3)cc2)cc1`, the percent of glutamate max response was 65.1.
With `COc1ccc(C#Cc2ccccc2C(=O)N2CCC(O)CC2)cc1` the “percent of glutamate max response” value was “inactive”.
Work on `O=C(c1ccc(C#Cc2ccccc2F)cc1)N1CCC(O)CC1` yielded a percent of glutamate max response of 22.4.
For `COc1ccc(C#Cc2ccc(C(=O)N3CCC4CCCCC4C3)cc2)cc1` (configuration not stated), the “percent of glutamate max response” value was “inactive”.
In the case of `COc1ccc(C#Cc2ccc(C(=O)N[C@H](C)C3CCCCC3)cc2)cc1`, the “percent of glutamate max response” value is reported as “inactive”.
With `O=C(c1ccc(C#Cc2c(C(F)(F)F)cccc2C(F)(F)F)cc1)N1CCC(O)CC1` the percent of glutamate max response was 54.9.
`CC(=O)OCC#Cc1ccc(C(=O)N2CCC(O)CC2)cc1` was tested, and the “percent of glutamate max response” value was “inactive”.
`COc1ccc(C#Cc2ccc(C(=O)NCC(C)O)cc2)cc1` (configuration not stated) was tested, and the “percent of glutamate max response” value was “inactive”.
For `O=C(c1ccc(C#Cc2ccc(Cl)cc2)cc1)N1CCC(O)CC1`, the percent of glutamate max response was 51.6.
`CCCC1(O)CCN(C(=O)c2ccc(C#Cc3ccc(OC)cc3)cc2)CC1` was tested, and the “percent of glutamate max response” value was “inactive”.
`O=C(c1ccc(C#CCOCC2CO2)cc1)N1CCC(O)CC1` (configuration not stated) was tested, and the “percent of glutamate max response” value was “inactive”.
In the case of `CN(C)CC#Cc1ccc(C(=O)N2CCC(O)CC2)cc1`, the “percent of glutamate max response” value is reported as “inactive”.
`Cc1ccc(C#Cc2ccc(C(=O)N3CCC(O)CC3)cc2)cc1` was tested, and the percent of glutamate max response was 33.9.
With `O=C(CN1CCc2cc(C#Cc3ccccc3)ccc2C1=O)N1CCC2CCCCC2C1` (configuration not stated) the percent of glutamate max response was 26.5 and 64.7.
Compound `COc1ccc(C#Cc2ccc(C(=O)NCCC(C)(C)O)cc2)cc1` has a percent of glutamate max response of 114.
`CCC1(O)CCN(C(=O)c2ccc(C#Cc3ccc(OC)cc3)cc2)CC1` showed a percent of glutamate max response of 46.4.
For `COc1ccc(C#Cc2ccc(C(=O)NCCO)cc2)cc1`, the “percent of glutamate max response” value was “inactive”.
With `CCOC1CCN(C(=O)c2ccc(C#Cc3ccc(OC)cc3)cc2)CC1` the “percent of glutamate max response” value was “inactive”.
With `COc1ccc(C#Cc2ccc(C(=O)N3CCC(O)(c4ccc(Cl)c(C(F)(F)F)c4)CC3)cc2)cc1` the percent of glutamate max response was 117.
In the case of `O=C(c1ccc(C#CCCCCO)cc1)N1CCC(O)CC1`, the “percent of glutamate max response” value is reported as “inactive”.
In the case of `O=C(c1ccc(C#Cc2ccc(C(F)(F)F)cc2)cc1)N1CCC(O)CC1`, the percent of glutamate max response is reported as 54.2.
For `CC(O)(C#Cc1ccc(C(=O)N2CCC(O)CC2)cc1)c1cccc(F)c1` (configuration not stated), the “percent of glutamate max response” value was “inactive”.
`Cc1ccccc1C#Cc1ccc(C(=O)N2CCC(O)CC2)cc1` gave a percent of glutamate max response of 10.8.
Work on `COc1ccc(C#Cc2ccc(C(=O)N[C@H](C)C3CC3)cc2)cc1` yielded a percent of glutamate max response of 69.
With `CCCC(O)C#Cc1ccc(C(=O)N2CCC(O)CC2)cc1` (configuration not stated) the “percent of glutamate max response” value was “inactive”.
For `CCN1CCC[C@H]1CNC(=O)c1ccc(C#Cc2ccc(OC)cc2)cc1`, the percent of glutamate max response was 5.77.
`CCN(CC)CC#Cc1ccc(C(=O)N2CCC(O)CC2)cc1` was tested, and the “percent of glutamate max response” value was “inactive”.
In the case of `COCC(C)NC(=O)c1ccc(C#Cc2ccc(OC)cc2)cc1` (configuration not stated), the “percent of glutamate max response” value is reported as “inactive”.
With `COc1ccc(C#Cc2ccc(C(=O)N3CCN(c4ccccc4OC)CC3)cc2)cc1` the “percent of glutamate max response” value was “inactive”.
Work on `COc1ccc(C#Cc2ccc(C(=O)N3CCCC3)cc2)cc1` yielded a percent of glutamate max response of 35.3.
`Cn1ccnc1C#Cc1ccc(C(=O)N2CCC(O)CC2)cc1` was tested, and the “percent of glutamate max response” value was “inactive”.
With `COc1ccc(C#Cc2ccc(C(=O)NC(C)(C)C)cc2)cc1` the “percent of glutamate max response” value was “inactive”.
In the case of `COc1ccc(C#Cc2ccc(C(=O)NCCCO)cc2)cc1`, the “percent of glutamate max response” value is reported as “inactive”.
With `O=C(c1ccc(C#Cc2ccc(-c3ccccc3)cc2)cc1)N1CCC(O)CC1` the “percent of glutamate max response” value was “inactive”.
Compound `CC(C)CCC#Cc1ccc(C(=O)N2CCC(O)CC2)cc1` has a percent of glutamate max response of 24.7.
With `COc1ccc(C#Cc2ccc(C(=O)N[C@H](C)C(C)C)cc2)cc1` the “percent of glutamate max response” value was “inactive”.
Work on `CC(C)(C)OC(=O)N1CCC(NC(=O)CN2CCc3cc(C#Cc4ccccc4)ccc3C2=O)CC1` yielded a percent of glutamate max response of 33.8.
In the case of `O=C(c1ccc(C#CCN2C(=O)c3ccccc3C2=O)cc1)N1CCC(O)CC1`, the “percent of glutamate max response” value is reported as “inactive”.
In the case of `O=C(c1ccc(C#Cc2ccncc2)cc1)N1CCC(O)CC1`, the “percent of glutamate max response” value is reported as “inactive”.
`CCCCN(CCO)C(=O)c1ccc(C#Cc2ccc(OC)cc2)cc1` was tested, and the percent of glutamate max response was 8.56.
`CC(O)CC#Cc1ccc(C(=O)N2CCC(O)CC2)cc1` (configuration not stated) was tested, and the “percent of glutamate max response” value was “inactive”.
In the case of `O=C(c1ccc(C#CCCCCCl)cc1)N1CCC(O)CC1`, the percent of glutamate max response is reported as 47.8.
`O=C(c1ccc(C#CCC2CCCCC2)cc1)N1CCC(O)CC1` gave a percent of glutamate max response of 4.33.
`COc1ccc(C#Cc2ccc(C(=O)N3CCC(CO)C3)cc2)cc1` (configuration not stated) was tested, and the percent of glutamate max response was 14.7.
Work on `COc1ccc(C#Cc2ccc(C(=O)N3CCC(O)CC3)cc2)cc1` yielded a percent of glutamate max response of 7.43.
For `O=C(c1ccc(C#CC2(O)CCCCC2)cc1)N1CCC(O)CC1`, the “percent of glutamate max response” value was “inactive”.
With `COc1ccc(C#Cc2ccc(C(=O)N3CCC(OC)CC3)cc2)cc1` the “percent of glutamate max response” value was “inactive”.
`COc1ccc(C#Cc2ccc(C(=O)N3CCC(C(C)=O)(c4ccccc4)CC3)cc2)cc1` was tested, and the “percent of glutamate max response” value was “inactive”.
For `CCOC(=O)C#Cc1ccc(C(=O)N2CCC(O)CC2)cc1`, the “percent of glutamate max response” value was “inactive”.
Compound `COc1ccc(C#Cc2ccc(C(=O)N3CCN(C(C)C)CC3)cc2)cc1` has a percent of glutamate max response of 1.26.
With `O=C(c1ccc(C#Cc2ccccn2)cc1)N1CCC(O)CC1` the “percent of glutamate max response” value was “inactive”.
Work on `O=Cc1ccccc1C#Cc1ccc(C(=O)N2CCC(O)CC2)cc1` yielded a percent of glutamate max response of 43.7.
For `COc1ccc(C#Cc2ccc(C(=O)NC3CCC(C)CC3)cc2)cc1` (configuration not stated), the “percent of glutamate max response” value was “inactive”.
In the case of `COc1ccc(C#Cc2ccc(C(=O)N3CCC[C@@H](C(=O)O)C3)cc2)cc1`, the percent of glutamate max response is reported as 19.5.
`COc1ccc(C#Cc2ccc(C(=O)N[C@H]3CCCCNC3=O)cc2)cc1` was tested, and the “percent of glutamate max response” value was “inactive”.
For `COc1ccc(C#Cc2ccc(C(=O)N(CCO)c3ccccc3)cc2)cc1`, the “percent of glutamate max response” value was “inactive”.
Compound `COc1ccc(C#Cc2ccc(C(=O)Nc3ccc(F)cn3)cc2)cc1` has a percent of glutamate max response of 63.9.
Compound `O=C(c1ccc(C#CC2CCCCC2)cc1)N1CCC(O)CC1` has a percent of glutamate max response of 37.
In the case of `O=C(c1ccc(C#CCc2ccsc2)cc1)N1CCC(O)CC1`, the percent of glutamate max response is reported as 16.1.
In the case of `CCC(C)(O)C#Cc1ccc(C(=O)N2CCC(O)CC2)cc1` (configuration not stated), the “percent of glutamate max response” value is reported as “inactive”.
For `CCC(N)(C#Cc1ccc(C(=O)N2CCC(O)CC2)cc1)CC`, the “percent of glutamate max response” value was “inactive”.
With `COc1ccc(C#Cc2ccc(C(=O)NC3CCC3)cc2)cc1` the “percent of glutamate max response” value was “inactive”.
Work on `CC(C)(C)NC(=O)CN1CCc2cc(C#Cc3ccccc3)ccc2C1=O` yielded a percent of glutamate max response of 51.4.
